Values after ≈ are worked out from the molar mass of the structure shown. Active and inactive are the calls of the source. No cut-off for these calls is given here.

For one data set, the system named is MDCK. Briefly: Cytotoxicity against MDCK cells by MTS assay. In kind it is cell-based, Canis lupus familiaris. To be noted: dog, mdck. Summed up: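 In Madin Darby canine kidney cells, the 50% cytotoxic concentration was derived from cell viability measured by the colorimetric formazan-based MTS assay.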
A short description of data set [1]: Cytotoxicity against MDCK cells assessed as minimum concentration required to cause microscopically detectable alteration after 2 days. The format is cell-based, Canis lupus familiaris. To be noted: dog, read-out: Activity.
Data set [2] has as its system Influenza B virus. The data set is described as follows: Antiviral activity against influenza B virus infected in MDCK cells assessed as protection against virus-induced cytopathogenicity after 2 days. The format is functional, organism-based. Summed up: (§1)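 Infected MDCK cells were treated. […] N.A. means not active at the highest concentration tested or at a subtoxic concentration.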

In data set [3] the test system is Influenza B virus. The data set is described as follows: Antiviral activity against influenza B virus infected in MDCK cells assessed as cell viability after 2 days by MTS assay. The format is functional, organism-based.
A short description of data set [4]: Cytotoxicity against human HEL cells assessed as minimum concentration required to cause microscopically detectable alteration after 2 days. The format is cell-based. Particulars: read-out: Activity.
In data set [5] the test system is Human alphaherpesvirus 1. The data set is described as follows: Antiviral activity against Herpes simplex virus-1 KOS infected in human HEL cells assessed as protection against virus-induced cytopathogenicity after 2 days. In kind it is functional, organism-based. To be noted: Human alphaherpesvirus 1, KOS, 48 h.
Another data set relates to Human alphaherpesvirus 2. Briefly: Antiviral activity against Herpes simplex virus-2 G infected in human HEL cells assessed as protection against virus-induced cytopathogenicity after 2 days. In kind it is functional, organism-based. To be noted: Human alphaherpesvirus 2, strain G, 48 h.
For data set [6], the system named is Vesicular stomatitis virus. The data set is described as follows: Antiviral activity against Vesicular stomatitis virus infected in human HEL cells assessed as protection against virus-induced cytopathogenicity after 2 days. The format is functional, organism-based. Particulars: 48 h.
Data set [7] deals with Human alphaherpesvirus 1. The data set is described as follows: Antiviral activity against acyclovir-resistant TK deficient Herpes simplex virus-1 KOS infected in human HEL cells assessed as protection against virus-induced cytopathogenicity after 2 days. The format is functional, organism-based. To be noted: Human alphaherpesvirus 1, KOS, 48 h.
A short description of data set [8]: Cytotoxicity against african green monkey Vero cells assessed as minimum concentration required to cause microscopically detectable alteration after 2 days. In kind it is cell-based. To be noted: chlorocebus sabaeus, read-out: Activity.
The test system of another data set is Human respirovirus 3. Briefly: Antiviral activity against Para influenza-3 virus infected in african green monkey Vero cells assessed as protection against virus-induced cytopathogenicity after 2 days. In kind it is functional, organism-based. Particulars: Human respirovirus 3, Vero, 48 h.
For data set [9], the system named is Mammalian orthoreovirus 1. Briefly: Antiviral activity against Reovirus-1 infected in african green monkey Vero cells assessed as protection against virus-induced cytopathogenicity after 2 days. The format is functional, organism-based. Particulars: Mammalian orthoreovirus 1, Vero, 48 h.
Data set [10] concerns Sindbis virus. Briefly: Antiviral activity against Sindbis virus infected in african green monkey Vero cells assessed as protection against virus-induced cytopathogenicity after 2 days. In kind it is functional, organism-based. To be noted: 48 h.
Data set [11] has as its system Coxsackievirus B4. Briefly: Antiviral activity against Coxsackie virus B4 infected in african green monkey Vero cells assessed as protection against virus-induced cytopathogenicity after 2 days. In kind it is functional, organism-based. Particulars: Enterovirus B, 48 h.
Data set [12] relates to Punta Toro virus. Briefly: Antiviral activity against Punta Toro virus infected in african green monkey Vero cells assessed as protection against virus-induced cytopathogenicity after 2 days. In kind it is functional, organism-based. Particulars: 48 h.
The nature of data set [13]: Cytotoxicity against cat CRFK cells by MTS assay. The format is cell-based, Felis catus. Particulars: crfk. In a few lines:
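In uninfected CRFK cells, the 50% cytotoxic concentration was derived from cell viability measured by the colorimetric formazan-based MTS assay.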

The test system of data set [14] is Feline infectious peritonitis virus. Briefly: Antiviral activity against Feline coronavirus FIPV infected in cat CRFK cells assessed as protection against virus-induced cytopathogenicity after 2 days by MTS assay. In kind it is functional, cell-based. Particulars: Alphacoronavirus 1, CRFK, 48 h.
The subject of a further data set is Felid alphaherpesvirus 1. Briefly: Antiviral activity against Feline herpes virus infected in cat CRFK cells assessed as protection against virus-induced cytopathogenicity after 2 days by MTS assay. The format is functional, organism-based. Particulars: Felid alphaherpesvirus 1, CRFK, 48 h.
The nature of data set [15]: Cytotoxicity against human HeLa cells assessed as minimum concentration required to cause microscopically detectable alteration after 2 days. The format is cell-based. Particulars: read-out: Activity.
Data set [16] relates to Vesicular stomatitis virus. The data set is described as follows: Antiviral activity against Vesicular stomatitis virus infected in human HeLa cells assessed as protection against virus-induced cytopathogenicity after 2 days. The format is functional, organism-based. Particulars: 48 h.
In data set [17] the test system is Coxsackievirus B4. Briefly: Antiviral activity against Coxsackie virus B4 infected in human HeLa cells assessed as protection against virus-induced cytopathogenicity after 2 days. The format is functional, organism-based. To be noted: Enterovirus B, 48 h.
Data set [18] deals with Respiratory syncytial virus. The data set is described as follows: Antiviral activity against Respiratory syncytial virus infected in human HeLa cells assessed as protection against virus-induced cytopathogenicity after 2 days. In kind it is functional, organism-based. To be noted: 48 h.
The subject of data set [19] is Mammalian orthoreovirus 1. Briefly: Antiviral activity against Reovirus-1 infected in african green monkey Vero cells assessed as inhibition of viral replication. In kind it is functional, organism-based.
For data set [20], the system named is Sindbis virus. The data set is described as follows: Antiviral activity against Sindbis virus infected in african green monkey Vero cells assessed as inhibition of viral replication. The format is functional, organism-based.
The test system of data set [21] is Coxsackievirus B4. The data set is described as follows: Antiviral activity against Coxsackie virus B4 infected in african green monkey Vero cells assessed as inhibition of viral replication. In kind it is functional, organism-based.
Data set [22] concerns Punta Toro virus. The data set is described as follows: Antiviral activity against Punta Toro virus infected in african green monkey Vero cells assessed as inhibition of viral replication. The format is functional, organism-based.
Data set [23] can be described thus: Selectivity index, ratio of minimum concentration required to cause microscopically detectable alteration in human HEL cells to EC50 for Herpes simplex virus-1 KOS. The format is toxicity, cell-based. To be noted: read-out: Selectivity Index. In a few lines:
(§2)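 Cytotoxicity was taken as the concentration causing a microscopically detectable change in normal cell morphology (Vero or HEL). […] The selectivity index is the first divided by the second.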

Data set [24] is described as follows: Selectivity index, ratio of minimum concentration required to cause microscopically detectable alteration in human HEL cells to EC50 for Herpes simplex virus-2 G. The format is toxicity, cell-based. Particulars: read-out: Selectivity Index. Summed up:
as §2

Data set [25] in a line: Selectivity index, ratio of minimum concentration required to cause microscopically detectable alteration in human HEL cells to EC50 for acyclovir-resistant TK deficient Herpes simplex virus-1 KOS. In kind it is toxicity, cell-based. To be noted: read-out: Selectivity Index. Summed up:
as §2

Data set [26] can be described thus: Selectivity index, ratio of minimum concentration required to cause microscopically detectable alteration in human HEL cells to EC50 for acyclovir-resistant TK deficient Vaccina virus. In kind it is toxicity, cell-based. Particulars: read-out: Selectivity Index. In a few lines:
as §2

Data set [27] in a line: Selectivity index, ratio of minimum concentration required to cause microscopically detectable alteration in green monkey Vero cells to EC50 for Reovirus-1. The format is toxicity, cell-based. Particulars: read-out: Selectivity Index. Summed up: as §2
Data set [28] in a line: Selectivity index, ratio of minimum concentration required to cause microscopically detectable alteration in green monkey Vero cells to EC50 for Sindbis virus. The format is toxicity, cell-based. To be noted: read-out: Selectivity Index. Summed up: as §2
The nature of data set [29]: Selectivity index, ratio of minimum concentration required to cause microscopically detectable alteration in green monkey Vero cells to EC50 for sCoxsackie virus B4. The format is toxicity, cell-based. To be noted: read-out: Selectivity Index. Summed up: as §2
Data set [30] is described as follows: Selectivity index, ratio of minimum concentration required to cause microscopically detectable alteration in green monkey Vero cells to EC50 for Punta Toro virus. In kind it is toxicity, cell-based. To be noted: read-out: Selectivity Index. Summed up:
as §2

In data set [31] the test system is Influenza A virus. The data set is described as follows: Antiviral activity against influenza A virus H1N1 infected in MDCK cells assessed as protection against virus-induced cytopathogenicity at 100 ug/ml after 2 days. The format is functional, organism-based. Summed up: as §1
In data set [32] the test system is Influenza A virus. The data set is described as follows: Antiviral activity against Influenza A virus H3N2 infected in MDCK cells assessed as protection against virus-induced cytopathogenicity at 100 ug/ml after 2 days. In kind it is functional, organism-based. Summed up: as §1
Data set [33] has as its system Influenza B virus. Briefly: Antiviral activity against influenza B virus infected in MDCK cells assessed as protection against virus-induced cytopathogenicity at 100 ug/ml after 2 days. In kind it is functional, organism-based. In a few lines: as §1
In data set [34] the test system is Influenza A virus. The data set is described as follows: Antiviral activity against influenza A virus H1N1 infected in MDCK cells assessed as cell viability at 100 ug/ml after 2 days by MTS assay. In kind it is functional, organism-based.
The test system of data set [35] is Influenza A virus. The data set is described as follows: Antiviral activity against Influenza A virus H3N2 infected in MDCK cells assessed as cell viability at 100 ug/ml after 2 days by MTS assay. In kind it is functional, organism-based.
The subject of data set [36] is Influenza B virus. Briefly: Antiviral activity against influenza B virus infected in MDCK cells assessed as cell viability at 100 ug/ml after 2 days by MTS assay. In kind it is functional, organism-based.

For the compound `CC(N)C12CC3CC(CC(C3)C1)C2` (stereo not drawn) [RIMANTADINE], in the data set on MDCK, the CC50 came to 472 µg/mL (≈ 2630 µM). Besides, the MCC at 48 h in data set [1] is 1000 µg/mL. For the same compound, the half-maximal effective concentration (EC50) result with Influenza B virus [2] and in the data set with Influenza B virus [3] was “Not Active” in each case.

Take `O=c1c2ccccc2nc(-c2ccccc2)n1/N=C/c1ccccc1O`: the MCC at 48 h in data set [4] is 100 µg/mL; in data set [8], 100 µg/mL; in data set [15], 4 µg/mL; in data set [1], no less than 0.8 µg/mL. The EC50 in the data set with Human alphaherpesvirus 1 [5] was 1 µg/mL (≈ 2.93 µM); in the data set with Human alphaherpesvirus 2, 1 µg/mL (≈ 2.93 µM); in data set [6], 15 µg/mL (≈ 43.9 µM); with Human alphaherpesvirus 1 [7] it was 1 µg/mL (≈ 2.93 µM); with Human respirovirus 3, greater than 20 µg/mL; in data set [9], 10 µg/mL (≈ 29.3 µM). For the same compound, the EC50 with Sindbis virus [10] is 5 µg/mL (≈ 14.6 µM); in the data set on Coxsackievirus B4 [11] it was 10 µg/mL (≈ 29.3 µM); in the data set with Punta Toro virus [12], 3 µg/mL (≈ 8.79 µM); in data set [14], greater than 4 µg/mL; in the data set on Felid alphaherpesvirus 1 it was greater than 4 µg/mL; in data set [16] it was greater than 0.8 µg/mL. The EC50 in the data set on Coxsackievirus B4 [17] was greater than 0.8 µg/mL; in [18], greater than 0.8 µg/mL; in the data set on Influenza A virus [31], “Not Active”; with Influenza A virus [32], “Not Active”; in the data set on Influenza B virus [33] it was “Not Active”; with Influenza A virus [34], “Not Active”. Moreover, the EC50 result in the data set with Influenza A virus [35] and in the data set on Influenza B virus [36] was “Not Active” in each case. Further, the CC50 in data set [13] turned out to be 11.2 µg/mL (≈ 32.8 µM); with MDCK, 2.6 µg/mL (≈ 7.62 µM). In addition, the inhibition result (in data set [19]; with Sindbis virus [20]; with Coxsackievirus B4 [21]; in the data set with Punta Toro virus [22]) was “Active” in each case. Further, the selectivity ratio in data set [23] came out at 100; in [24], 100; in [25] it was 100; in [26], 125; in [27] it was 10; in [28] it was 20. The selectivity ratio in data set [29] was 10; in data set [30], 33.

As to `O=c1c2ccccc2nc(-c2ccccc2)n1/N=C/c1ccc(O)cc1`, the MCC at 48 h in data set [4] came to 100 µg/mL; in data set [8] it was 100 µg/mL; in [15], 100 µg/mL; in data set [1] it was 20 µg/mL. Further, the EC50 (with Human alphaherpesvirus 1 [5]; in the data set on Human alphaherpesvirus 2; in data set [6]; in the data set on Human alphaherpesvirus 1 [7]; with Human respirovirus 3; in data set [9]) was greater than 20 µg/mL each time. Further, the EC50 (in the data set on Sindbis virus [10]; with Coxsackievirus B4 [11]; in the data set with Punta Toro virus [12]; in [14]; in the data set with Felid alphaherpesvirus 1; in [16]) was greater than 20 µg/mL throughout. Besides, the EC50 is greater than 20 µg/mL in the data set with Coxsackievirus B4 [17]; greater than 20 µg/mL in data set [18]; “Not Active” in the data set on Influenza A virus [31]; “Not Active” with Influenza A virus [32]; “Not Active” in the data set with Influenza B virus [33]; “Not Active” in the data set with Influenza A virus [34]. Moreover, the EC50 entry with Influenza A virus [35] and in the data set on Influenza B virus [36] was “Not Active” each time. Besides, the CC50 was found to be 59.5 µg/mL (≈ 174 µM) in data set [13] and 10.2 µg/mL (≈ 29.9 µM) in the data set on MDCK.

These data come from ChEMBL document CHEMBL1287642, “Synthesis, antiviral activity and cytotoxicity evaluation of Schiff bases of some 2-phenyl quinazoline-4(3)H-ones” (Eur J Med Chem, 2010).
